pIC50: −log10 of the molar value. Several values for one entry are separate records, joined by “and”; a condition that tells them apart may be missing. Equal entries are not always repeated. Entries after “also recorded” stand apart in the source; their conditions may differ. Each block holds one compound with its values, some of them ahead of it. Activity calls are given as the source filed them. The calls are words filed in the database; no cut-off is given here.
Legend:
[1] = biological target: Phosphatidylinositol 4,5-bisphosphate 3-kinase catalytic subunit gamma isoform (Homo sapiens, UniProt P48736); experiment: Inhibition of full length human PI3Kgamma using PIP2 as substrate after 30 mins by TR-FRET assay
Phosphatidylinositol 4,5-bisphosphate 3-kinase catalytic subunit gamma isoform, sequence (P48736 whole entry, canonical isoform): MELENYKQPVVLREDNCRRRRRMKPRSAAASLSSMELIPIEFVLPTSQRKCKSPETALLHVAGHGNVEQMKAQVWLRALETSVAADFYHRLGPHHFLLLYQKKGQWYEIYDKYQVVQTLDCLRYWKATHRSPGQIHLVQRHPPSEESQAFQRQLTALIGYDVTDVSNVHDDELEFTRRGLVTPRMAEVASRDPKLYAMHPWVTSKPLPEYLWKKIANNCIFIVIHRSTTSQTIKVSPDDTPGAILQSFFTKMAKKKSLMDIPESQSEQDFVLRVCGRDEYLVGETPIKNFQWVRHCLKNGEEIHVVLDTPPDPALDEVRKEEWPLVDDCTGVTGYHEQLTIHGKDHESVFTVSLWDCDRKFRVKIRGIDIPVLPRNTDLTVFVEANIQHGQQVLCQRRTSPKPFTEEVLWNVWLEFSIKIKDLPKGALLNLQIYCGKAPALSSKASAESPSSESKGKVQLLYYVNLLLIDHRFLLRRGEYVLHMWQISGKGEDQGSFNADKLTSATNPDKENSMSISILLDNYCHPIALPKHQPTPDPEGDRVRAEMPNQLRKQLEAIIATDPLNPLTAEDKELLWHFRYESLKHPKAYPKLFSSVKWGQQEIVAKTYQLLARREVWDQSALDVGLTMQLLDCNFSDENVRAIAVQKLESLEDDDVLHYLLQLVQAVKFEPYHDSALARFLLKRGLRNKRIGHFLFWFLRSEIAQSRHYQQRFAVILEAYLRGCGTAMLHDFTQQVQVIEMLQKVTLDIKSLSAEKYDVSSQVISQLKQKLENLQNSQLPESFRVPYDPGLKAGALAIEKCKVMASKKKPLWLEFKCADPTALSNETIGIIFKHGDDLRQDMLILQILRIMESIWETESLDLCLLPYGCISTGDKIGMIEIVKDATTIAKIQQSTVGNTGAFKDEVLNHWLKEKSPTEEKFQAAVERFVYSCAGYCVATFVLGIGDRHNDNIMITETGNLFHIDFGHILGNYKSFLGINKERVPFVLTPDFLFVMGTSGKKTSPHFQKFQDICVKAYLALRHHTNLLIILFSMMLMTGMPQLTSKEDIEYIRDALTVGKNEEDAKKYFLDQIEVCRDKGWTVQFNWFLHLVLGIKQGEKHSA
Method in brief: (§1)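 In vitro kinase assay run against each Class I PI3K isoform, with ATP at 2×Km steady-state concentration; IC50 values are the average of at least 2 determinations.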

[2] = Intrinsic clearance in human liver microsomes at 1 uM measured in presence of NADPH/UDPGA by UHPLC-HRMS based assay; type: ADME, Microsome
[3] = biological target: T1, Aldehyde oxidase (Homo sapiens, UniProt Q06278); experiment: Drug metabolism in human hepatocytes assessed as AO-mediated 4-(6-(2-amino-3-fluoropyridin-4-yl)-2-methyl-4-(4H-1,2,4-triazol-3-yl)-1H-benzo[d]imidazol-1-yl)-5,8-difluoroquinolin-2(1H)-one metabolite formation at 0.5 uM measured up to 250 mins by UHPLC-HRMS based assay; type: ADME, cell-based
T1 sequence (Q06278 whole entry): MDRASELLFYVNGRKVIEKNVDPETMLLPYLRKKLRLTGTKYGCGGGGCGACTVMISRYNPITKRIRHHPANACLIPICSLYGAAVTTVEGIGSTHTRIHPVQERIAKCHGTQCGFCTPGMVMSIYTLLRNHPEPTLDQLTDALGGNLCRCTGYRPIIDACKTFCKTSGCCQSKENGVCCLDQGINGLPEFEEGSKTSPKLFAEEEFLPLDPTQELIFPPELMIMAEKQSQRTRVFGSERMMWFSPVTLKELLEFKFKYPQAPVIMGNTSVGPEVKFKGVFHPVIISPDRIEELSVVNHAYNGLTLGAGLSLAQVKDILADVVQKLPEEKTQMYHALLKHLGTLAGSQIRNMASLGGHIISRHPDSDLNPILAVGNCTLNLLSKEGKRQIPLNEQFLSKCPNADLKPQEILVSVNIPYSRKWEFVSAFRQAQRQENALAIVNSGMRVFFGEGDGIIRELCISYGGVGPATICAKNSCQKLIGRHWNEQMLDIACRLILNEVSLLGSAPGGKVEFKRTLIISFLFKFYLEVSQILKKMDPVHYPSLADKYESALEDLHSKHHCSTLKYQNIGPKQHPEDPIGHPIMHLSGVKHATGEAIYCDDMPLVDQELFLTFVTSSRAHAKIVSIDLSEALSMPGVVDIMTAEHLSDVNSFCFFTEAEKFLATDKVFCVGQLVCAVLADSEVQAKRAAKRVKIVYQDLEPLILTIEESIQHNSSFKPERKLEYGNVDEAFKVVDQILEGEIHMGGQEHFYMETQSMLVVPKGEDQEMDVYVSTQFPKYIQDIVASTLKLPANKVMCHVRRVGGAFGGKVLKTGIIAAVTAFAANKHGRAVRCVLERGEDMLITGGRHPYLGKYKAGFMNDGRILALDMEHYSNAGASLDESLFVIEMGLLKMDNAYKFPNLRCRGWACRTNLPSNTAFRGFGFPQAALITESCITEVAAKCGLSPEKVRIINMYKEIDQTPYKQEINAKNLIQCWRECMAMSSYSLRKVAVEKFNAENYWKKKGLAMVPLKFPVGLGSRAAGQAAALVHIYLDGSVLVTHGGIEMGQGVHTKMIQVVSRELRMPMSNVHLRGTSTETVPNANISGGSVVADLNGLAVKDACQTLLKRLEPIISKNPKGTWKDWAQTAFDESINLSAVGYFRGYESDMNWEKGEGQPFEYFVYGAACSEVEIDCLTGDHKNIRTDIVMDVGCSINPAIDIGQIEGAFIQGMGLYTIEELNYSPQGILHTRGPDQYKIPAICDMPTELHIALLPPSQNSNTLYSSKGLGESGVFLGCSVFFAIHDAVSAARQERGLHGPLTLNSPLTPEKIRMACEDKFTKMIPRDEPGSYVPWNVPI

[4] = biological target: T1, Aldehyde oxidase; experiment: Drug metabolism in human hepatocytes assessed as AO-mediated triazole oxidation at 0.5 uM measured up to 250 mins by UHPLC-HRMS based assay; type: ADME, cell-based
[5] = biological target: T1, Aldehyde oxidase; experiment: Drug metabolism in human liver cytosol assessed as AO-mediated 4-(6-(2-amino-3-fluoropyridin-4-yl)-2-methyl-4-(4H-1,2,4-triazol-3-yl)-1H-benzo[d]imidazol-1-yl)-5,8-difluoroquinolin-2(1H)-one metabolite formation at 0.5 uM measured after 2 hrs by UHPLC-HRMS based assay; type: ADME, subcellular
[6] = biological target: Voltage-gated inwardly rectifying potassium channel KCNH2 (Homo sapiens, UniProt Q12809); experiment: Inhibition of human ERG at 25 uM
Voltage-gated inwardly rectifying potassium channel KCNH2, sequence (Q12809 whole entry): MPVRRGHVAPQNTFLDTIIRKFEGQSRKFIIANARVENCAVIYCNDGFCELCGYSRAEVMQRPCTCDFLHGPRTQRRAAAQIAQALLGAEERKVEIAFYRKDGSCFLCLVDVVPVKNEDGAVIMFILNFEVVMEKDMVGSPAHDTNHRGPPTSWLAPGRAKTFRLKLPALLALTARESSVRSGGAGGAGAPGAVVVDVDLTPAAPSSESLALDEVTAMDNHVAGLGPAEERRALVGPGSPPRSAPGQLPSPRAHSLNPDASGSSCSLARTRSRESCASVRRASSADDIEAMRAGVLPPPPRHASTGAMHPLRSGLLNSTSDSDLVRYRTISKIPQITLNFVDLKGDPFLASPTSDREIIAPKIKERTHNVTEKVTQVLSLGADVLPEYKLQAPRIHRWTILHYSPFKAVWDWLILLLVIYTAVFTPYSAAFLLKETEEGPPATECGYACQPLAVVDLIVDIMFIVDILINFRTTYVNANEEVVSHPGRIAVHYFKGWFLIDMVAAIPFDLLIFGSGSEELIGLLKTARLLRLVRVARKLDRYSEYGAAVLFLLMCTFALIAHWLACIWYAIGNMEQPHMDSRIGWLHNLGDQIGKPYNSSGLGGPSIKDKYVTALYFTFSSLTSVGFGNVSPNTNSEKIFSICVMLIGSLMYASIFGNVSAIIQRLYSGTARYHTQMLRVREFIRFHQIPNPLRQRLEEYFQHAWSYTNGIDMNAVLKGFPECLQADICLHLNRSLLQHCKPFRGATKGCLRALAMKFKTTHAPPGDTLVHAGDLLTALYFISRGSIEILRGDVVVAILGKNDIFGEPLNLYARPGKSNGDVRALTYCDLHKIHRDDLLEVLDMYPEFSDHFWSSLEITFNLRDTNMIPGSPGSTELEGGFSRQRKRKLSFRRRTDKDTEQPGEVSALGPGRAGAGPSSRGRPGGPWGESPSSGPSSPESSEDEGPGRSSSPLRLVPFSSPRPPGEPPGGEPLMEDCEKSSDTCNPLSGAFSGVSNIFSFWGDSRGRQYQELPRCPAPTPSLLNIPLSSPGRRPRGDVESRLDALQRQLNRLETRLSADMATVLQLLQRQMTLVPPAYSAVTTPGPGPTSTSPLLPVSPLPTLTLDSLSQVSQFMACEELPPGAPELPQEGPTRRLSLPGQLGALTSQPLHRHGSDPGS

[7] = system: Cytochrome P450; experiment: Inhibition of human CYP450 at 25 uM; type: ADME, protein assay
[8] = Fraction unbound in Sprague-Dawley rat plasma; type: ADME, cell-free
[9] = Clearance in Sprague-Dawley rat at 1 mg/kg, iv by ESI-LC/MS/MS analysis; type: ADME, organism-based; conditions: in vivo
[10] = Volume of distribution at steady state in Sprague-Dawley rat at 1 mg/kg, iv by ESI-LC/MS/MS analysis; type: ADME, organism-based; conditions: in vivo, read-out: Vdss
[11] = Terminal half life in Sprague-Dawley rat at 1 mg/kg, iv by ESI-LC/MS/MS analysis; type: ADME, organism-based; conditions: in vivo, read-out: beta t1/2 (converted)
[12] = MRT in Sprague-Dawley rat at 1 mg/kg, iv by ESI-LC/MS/MS analysis; type: ADME, organism-based; conditions: in vivo
[13] = Oral bioavailability in Sprague-Dawley rat at 5 mg/kg by ESI-LC/MS/MS analysis; type: ADME, organism-based; conditions: in vivo
[14] = Fraction unbound in Beagle dog plasma; type: ADME, cell-free, Canis lupus familiaris
[15] = Clearance in Beagle dog at 1 mg/kg, iv by ESI-LC/MS/MS analysis; type: ADME, organism-based, Canis lupus familiaris; conditions: in vivo
[16] = Volume of distribution at steady state in Beagle dog at 1 mg/kg, iv by ESI-LC/MS/MS analysis; type: ADME, organism-based, Canis lupus familiaris; conditions: in vivo, read-out: Vdss
[17] = Terminal half life in Beagle dog at 1 mg/kg, iv by ESI-LC/MS/MS analysis; type: ADME, organism-based, Canis lupus familiaris; conditions: in vivo, read-out: beta t1/2 (converted)
[18] = MRT in Beagle dog at 1 mg/kg, iv by ESI-LC/MS/MS analysis; type: ADME, organism-based, Canis lupus familiaris; conditions: in vivo
[19] = Fraction unbound in cynomolgus monkey plasma; type: ADME, cell-free, Macaca fascicularis
[20] = Clearance in cynomolgus monkey at 1 mg/kg, iv by ESI-LC/MS/MS analysis; type: ADME, organism-based, Macaca fascicularis; conditions: in vivo
[21] = Volume of distribution at steady state in cynomolgus monkey at 1 mg/kg, iv by ESI-LC/MS/MS analysis; type: ADME, organism-based, Macaca fascicularis; conditions: in vivo, read-out: Vdss
[22] = Terminal half life in cynomolgus monkey at 1 mg/kg, iv by ESI-LC/MS/MS analysis; type: ADME, organism-based, Macaca fascicularis; conditions: in vivo, read-out: beta t1/2 (converted)
[23] = MRT in cynomolgus monkey at 1 mg/kg, iv by ESI-LC/MS/MS analysis; type: ADME, organism-based, Macaca fascicularis; conditions: in vivo
[24] = Oral bioavailability in cynomolgus monkey at 5 mg/kg by ESI-LC/MS/MS analysis; type: ADME, organism-based, Macaca fascicularis; conditions: in vivo
[25] = Fraction unbound in rhesus monkey plasma; type: ADME, cell-free, Macaca mulatta
[26] = Clearance in rhesus monkey at 1 mg/kg, iv by ESI-LC/MS/MS analysis; type: ADME, organism-based, Macaca mulatta; conditions: in vivo
[27] = Volume of distribution at steady state in rhesus monkey at 1 mg/kg, iv by ESI-LC/MS/MS analysis; type: ADME, organism-based, Macaca mulatta; conditions: in vivo, read-out: Vdss
[28] = Terminal half life in rhesus monkey at 1 mg/kg, iv by ESI-LC/MS/MS analysis; type: ADME, organism-based, Macaca mulatta; conditions: in vivo, read-out: beta t1/2 (converted)
[29] = MRT in rhesus monkey at 1 mg/kg, iv by ESI-LC/MS/MS analysis; type: ADME, organism-based, Macaca mulatta; conditions: in vivo
[30] = Permeability across apical to basolateral side in human Caco2 cells at 10 uM after 1 to 2 hrs by LC/MS/MS analysis; type: ADME, cell-based; conditions: Caco-2, read-out: permeability
[31] = Efflux ratio of apparent permeability in human Caco2 cells at 10 uM after 1 to 2 hrs by LC/MS/MS analysis; type: ADME, cell-based; conditions: Caco-2
[32] = Conformation stability assessed as rate constant for (P)-4-(1-(5,8-difluoroquinolin-4-yl)-2-methyl-4-(4H-1,2,4-triazol-3-yl)-1H-benzo[d]imidazol-6-yl)-3-fluoropyridin-2-amine formation at 10 mg at 120 degC by chiral SFC analysis; type: physicochemical
[33] = biological target: Phosphatidylinositol 4,5-bisphosphate 3-kinase catalytic subunit beta isoform (Homo sapiens) (UniProt P42338); experiment: Inhibition of partial length human PI3Kbeta expressed in mammalian system at 10 uM by active site-directed competition binding based KINOMEscan assay
Phosphatidylinositol 4,5-bisphosphate 3-kinase catalytic subunit beta isoform (Homo sapiens), sequence (P42338 whole entry, looked up, canonical isoform): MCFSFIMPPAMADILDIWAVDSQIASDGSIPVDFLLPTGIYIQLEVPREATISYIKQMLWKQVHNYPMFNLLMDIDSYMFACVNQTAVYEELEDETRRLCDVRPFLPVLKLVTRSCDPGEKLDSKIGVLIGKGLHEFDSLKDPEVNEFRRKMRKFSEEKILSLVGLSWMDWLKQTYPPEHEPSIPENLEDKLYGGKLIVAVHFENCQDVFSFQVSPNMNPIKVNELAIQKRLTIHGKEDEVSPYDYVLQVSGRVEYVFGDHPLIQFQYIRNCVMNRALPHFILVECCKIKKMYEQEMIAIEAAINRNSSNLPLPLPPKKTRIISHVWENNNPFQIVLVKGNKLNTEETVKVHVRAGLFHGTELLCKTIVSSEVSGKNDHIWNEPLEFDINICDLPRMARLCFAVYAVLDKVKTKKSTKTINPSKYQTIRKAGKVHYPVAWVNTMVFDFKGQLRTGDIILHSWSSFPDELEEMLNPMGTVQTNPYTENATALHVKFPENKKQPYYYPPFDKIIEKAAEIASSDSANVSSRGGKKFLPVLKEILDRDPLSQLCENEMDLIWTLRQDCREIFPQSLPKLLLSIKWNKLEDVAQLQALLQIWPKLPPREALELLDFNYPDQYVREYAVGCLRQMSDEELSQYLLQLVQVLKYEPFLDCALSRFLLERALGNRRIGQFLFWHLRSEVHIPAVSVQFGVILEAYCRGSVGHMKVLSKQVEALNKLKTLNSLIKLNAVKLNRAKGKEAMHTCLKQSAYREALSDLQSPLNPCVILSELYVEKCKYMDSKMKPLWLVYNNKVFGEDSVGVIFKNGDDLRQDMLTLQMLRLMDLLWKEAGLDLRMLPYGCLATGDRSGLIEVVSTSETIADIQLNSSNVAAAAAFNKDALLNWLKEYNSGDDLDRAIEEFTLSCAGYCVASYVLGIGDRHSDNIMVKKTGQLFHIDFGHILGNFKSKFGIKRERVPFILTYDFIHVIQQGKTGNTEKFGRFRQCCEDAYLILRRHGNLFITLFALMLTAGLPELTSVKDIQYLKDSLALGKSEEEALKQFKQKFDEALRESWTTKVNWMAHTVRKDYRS
Method in brief: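 Active-site-directed competition binding assay across more than 400 human kinases, with compound tested at 10 µM.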

[34] = biological target: PI3-kinase p110-alpha/p85-alpha (Homo sapiens, UniProt P42336); experiment: Inhibition of full length human p110alpha/p85alpha using PIP2 as substrate after 30 mins by TR-FRET assay; type: protein-complex assay; method in brief: as §1
[35] = biological target: PI3K p110 beta/p85 alpha (Homo sapiens, UniProt P42338); experiment: Inhibition of full length human His-tagged p110beta/p85alpha using PIP2 as substrate after 30 mins by TR-FRET assay; type: protein-complex assay; method in brief: as §1
[36] = biological target: PI3-kinase p110-delta/p85-alpha (Homo sapiens, UniProt O00329); experiment: Inhibition of full length human p110delta/p85alpha using PIP2 as substrate after 30 mins by TR-FRET assay; type: protein-complex assay; method in brief: as §1
PI3-kinase p110-delta/p85-alpha, sequence (P27986 whole entry): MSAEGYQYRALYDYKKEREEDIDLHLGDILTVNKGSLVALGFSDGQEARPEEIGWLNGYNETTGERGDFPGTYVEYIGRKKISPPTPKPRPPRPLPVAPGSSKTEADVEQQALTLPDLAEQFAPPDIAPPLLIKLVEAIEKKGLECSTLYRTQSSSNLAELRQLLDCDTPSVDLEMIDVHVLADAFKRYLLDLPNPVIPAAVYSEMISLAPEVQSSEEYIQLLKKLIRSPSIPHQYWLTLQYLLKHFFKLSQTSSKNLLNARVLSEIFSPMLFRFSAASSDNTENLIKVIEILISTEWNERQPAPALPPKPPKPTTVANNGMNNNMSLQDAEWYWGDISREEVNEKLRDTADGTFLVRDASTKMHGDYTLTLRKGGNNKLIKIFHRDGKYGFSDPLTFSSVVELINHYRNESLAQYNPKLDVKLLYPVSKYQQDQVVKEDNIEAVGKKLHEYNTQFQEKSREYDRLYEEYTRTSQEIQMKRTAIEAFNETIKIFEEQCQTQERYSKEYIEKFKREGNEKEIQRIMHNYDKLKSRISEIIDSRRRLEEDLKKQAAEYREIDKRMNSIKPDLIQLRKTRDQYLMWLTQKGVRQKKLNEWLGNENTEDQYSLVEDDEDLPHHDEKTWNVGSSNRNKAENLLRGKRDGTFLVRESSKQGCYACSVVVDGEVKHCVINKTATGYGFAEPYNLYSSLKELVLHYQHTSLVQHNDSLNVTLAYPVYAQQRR
PI3-kinase p110-delta/p85-alpha, sequence (O00329 whole entry): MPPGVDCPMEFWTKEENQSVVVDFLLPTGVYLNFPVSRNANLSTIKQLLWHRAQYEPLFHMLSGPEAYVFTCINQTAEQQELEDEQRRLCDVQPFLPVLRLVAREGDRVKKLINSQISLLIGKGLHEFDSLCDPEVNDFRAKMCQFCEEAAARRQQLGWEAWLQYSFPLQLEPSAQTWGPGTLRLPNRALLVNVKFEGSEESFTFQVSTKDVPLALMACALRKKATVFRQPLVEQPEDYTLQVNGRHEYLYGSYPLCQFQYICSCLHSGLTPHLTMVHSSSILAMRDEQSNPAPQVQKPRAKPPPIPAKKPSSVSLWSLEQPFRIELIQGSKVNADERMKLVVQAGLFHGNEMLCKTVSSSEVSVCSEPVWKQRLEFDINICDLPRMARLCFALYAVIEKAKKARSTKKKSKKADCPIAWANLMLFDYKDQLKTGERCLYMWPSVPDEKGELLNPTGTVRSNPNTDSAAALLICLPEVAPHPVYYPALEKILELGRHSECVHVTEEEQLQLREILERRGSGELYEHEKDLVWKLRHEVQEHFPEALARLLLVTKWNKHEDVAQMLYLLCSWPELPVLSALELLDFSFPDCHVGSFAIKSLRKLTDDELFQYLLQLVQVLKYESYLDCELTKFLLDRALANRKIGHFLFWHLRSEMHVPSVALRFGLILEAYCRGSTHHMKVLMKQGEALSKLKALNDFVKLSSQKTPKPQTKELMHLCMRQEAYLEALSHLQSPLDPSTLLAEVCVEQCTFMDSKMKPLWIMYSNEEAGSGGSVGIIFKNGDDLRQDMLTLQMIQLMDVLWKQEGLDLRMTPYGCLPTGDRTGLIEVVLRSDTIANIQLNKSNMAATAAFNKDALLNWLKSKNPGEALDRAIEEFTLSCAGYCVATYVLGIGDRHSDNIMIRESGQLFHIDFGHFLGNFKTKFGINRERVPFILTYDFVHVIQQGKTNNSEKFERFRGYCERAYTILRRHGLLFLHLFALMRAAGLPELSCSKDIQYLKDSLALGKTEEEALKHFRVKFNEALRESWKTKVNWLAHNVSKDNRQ

- pIC50 [1]: < 5.00 and 5.37 and 5.38
- CLint scaled at 1 µM ([2]; liver microsomes, read-out: CLH (converted)): 2.5 mL/min/kg
- CLH ([2]; microsomes, 1 µM): < 2 mL/min/kg
- Drug metabolism [3]: Metabolite_Detected
- Drug metabolism [4]: Metabolite_Detected
- Stability [4]: Stable
- inhibition (INH) [7]: Not Active
- fraction unbound [8]: 0.19
- clearance [9]: 11.3 mL/min/kg
- Vd [10]: 2.68 L/kg
- half-life [11]: 9.55 h
- MRT [12]: 3.87 h
- bioavailability [13]: 60.4%
- fraction unbound [14]: 0.078
- clearance [15]: 3.67 mL/min/kg
- Vd [16]: 0.89 L/kg
- half-life [17]: 3.61 h
- MRT [18]: 4.04 h
- fraction unbound [19]: 0.062
- clearance [20]: 1.83 mL/min/kg
- Vd [21]: 0.45 L/kg
- half-life [22]: 5.17 h
- MRT [23]: 4.3 h
- bioavailability [24]: 64.2%
- fraction unbound [25]: 0.072
- clearance [26]: 1.67 mL/min/kg
- Vd [27]: 0.63 L/kg
- half-life [28]: 6.04 h
- MRT [29]: 6.2 h
- Papp A→B at 10 µM [30]: 17 ×10⁻⁶ cm/s
- efflux ratio at 10 µM [31]: < 1.5
- K [32]: 2.64 ×10⁻⁷ /s
- inhibition [33]: Active
SMILES: Cc1nc2c(-c3nnc[nH]3)cc(-c3ccnc(N)c3F)cc2n1-c1ccnc2c(F)ccc(F)c12
- Drug metabolism [5]: Metabolite_Notdetected; also recorded: Metabolite_Detected
- inhibition (INH) [6]: Not Active

- pIC50 [34]: 6.63
- pIC50 [35]: 7.96
- pIC50 [36]: 7.17
- pIC50 [1]: 6.36
SMILES: Nc1nccc(-c2cc(-c3nnc[nH]3)c3ncn(-c4ccnc5c(F)ccc(F)c45)c3c2)c1F

From ChEMBL document CHEMBL4325835, “Atropisomerism by Design: Discovery of a Selective and Stable Phosphoinositide 3-Kinase (PI3K) β Inhibitor” (J Med Chem, 2018)
